Experimental findings from ChEMBL document CHEMBL4385599, “Neutral sphingomyelinase 2 inhibitors based on the 4-(1H-imidazol-2-yl)-2,6-dialkoxyphenol scaffold” (Eur J Med Chem, 2019) are described below.

Data set [1] can be described thus: Selectivity index, ratio of IC50 for horseradish peroxidase to IC50 for Inhibition of human recombinant nSMase expressed in HEK293 cells. It is filed as cell-based.
The species entered for data set [2] is Homo sapiens. Briefly: Selectivity index, ratio of IC50 for choline oxidase (unknown origin) to IC50 for Inhibition of human recombinant nSMase expressed in HEK293 cells. The data set is classed as cell-based.
A short description of data set [3]: Metabolic stability in mouse liver microsomes assessed as parent compound remaining at 5 uM in presence of NADPH regenerating system measured after 1 hr by LC/MS/MS method. The data set is classed as ADME, Microsome.
Data set [4] is filed under the species Homo sapiens. The experiment in a line: Selectivity index, ratio of IC50 for alkaline phosphatase (unknown origin) to IC50 for Inhibition of human recombinant nSMase expressed in HEK293 cells. It is filed as cell-based.
A short description of data set [5]: Metabolic stability in human liver microsomes assessed as parent compound remaining at 5 uM in presence of NADPH regenerating system measured after 1 hr by LC/MS/MS method. It is filed as ADME, Microsome.
The target in data set [6] is T1, Sphingomyelin phosphodiesterase 3 (Homo sapiens, UniProt Q9NY59).
T1 sequence (Q9NY59 whole entry): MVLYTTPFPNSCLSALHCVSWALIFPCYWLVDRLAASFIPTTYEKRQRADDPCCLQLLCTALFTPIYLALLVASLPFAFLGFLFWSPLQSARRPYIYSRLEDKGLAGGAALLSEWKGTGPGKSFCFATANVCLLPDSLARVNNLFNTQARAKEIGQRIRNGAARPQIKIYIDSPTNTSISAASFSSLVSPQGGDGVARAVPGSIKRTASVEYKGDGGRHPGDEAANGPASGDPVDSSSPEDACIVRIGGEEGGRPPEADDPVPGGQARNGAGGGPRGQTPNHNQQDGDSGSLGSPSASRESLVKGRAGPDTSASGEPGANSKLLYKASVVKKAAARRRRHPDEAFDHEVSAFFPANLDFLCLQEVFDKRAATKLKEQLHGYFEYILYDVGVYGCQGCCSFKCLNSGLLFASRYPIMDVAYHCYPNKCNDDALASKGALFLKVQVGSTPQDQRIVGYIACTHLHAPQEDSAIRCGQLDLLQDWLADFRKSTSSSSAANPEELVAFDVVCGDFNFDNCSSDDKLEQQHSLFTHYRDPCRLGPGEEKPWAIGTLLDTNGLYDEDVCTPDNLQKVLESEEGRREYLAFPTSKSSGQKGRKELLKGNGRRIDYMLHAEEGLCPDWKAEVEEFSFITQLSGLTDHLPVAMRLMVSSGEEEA
The experiment in a line: Inhibition of human recombinant nSMase expressed in HEK293 cells using sphingomyelin as substrate by alkaline phosphatase, choline oxidase and horseradish peroxidase dependent H2O2 detection based fluorescence coupled assay. Summed up:
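Fluorescence-based coupled assay with human recombinant nSMase2, alkaline phosphatase and choline oxidase; IC50 values are mean ± SD of at least three experiments.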

Data set [7] can be described thus: Metabolic stability in mouse liver microsomes assessed as parent compound remaining in presence of UDPGA at 5 uM measured after 1 hr by LC/MS/MS method. The data set is classed as ADME, Microsome. Summed up:
(§1)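 Glucuronidation: compound in 50 mM Tris-HCl pH 7.5 with microsomes 0.5 mg/mL, 8 mM MgCl2, 25 μg/mL alamethicin, preincubated at 37 °C; started with UDPGA 2 mM final, triplicate; 60 min; quenched with cold acetonitrile plus internal standard; parent remaining by LC/MS/MS; cofactor-free controls.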
For orientation: Liver microsomes are vesicles of endoplasmic reticulum, rich in cytochrome P450 enzymes.

The nature of data set [8]: Ratio of drug level in brain to plasma in CD-1 mouse at 10 mg/kg, po measured after 2 hrs by UPLC and LC-MS/MS analysis. It is filed as ADME, organism-based. Summed up:
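Male CD-1 mice (25–30 g), single oral gavage 10 mg/kg in 5% DMSO, 5% polysorbate 80, 90% saline; 3 mice per time point, sacrificed at 0.5 and 2 h. Cardiac blood into heparin, plasma by centrifugation; brains flash frozen. Acetonitrile extraction with losartan internal standard; quantified by UPLC–LC-MS/MS against calibration curves in naïve plasma/brain matrix.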

Data set [9] in a line: Metabolic stability in human liver microsomes assessed as parent compound remaining in presence of UDPGA at 5 uM measured after 1 hr by LC/MS/MS method. The data set is classed as ADME, Microsome. The procedure, abridged: as §1

Take `Oc1c(OCC(F)(F)F)cc(-c2nc(-c3ccccc3)c(-c3cccs3)[nH]2)cc1OCC(F)(F)F`: the Ratio IC50 in [1], in data set [2] and in data set [4] was over 5 throughout. Moreover, the results for the Stability in data set [3] and in data set [5] were over 95% and 94%, respectively. In addition, the IC50 (as a rule, the concentration that gives 50% inhibition) in data set [6] was 70 nM.

On to `COc1cc(C2=NCCN2)cc(OC)c1O`, for which the Ratio IC50 in data set [1], in data set [2] and in data set [4] was over 5 throughout. The IC50 in data set [6] is over 100000 nM.

For `COc1cc(-c2nc(C)c(-c3ccccc3)[nH]2)cc(OC)c1O`, the Ratio IC50 in data set [1], in data set [2] and in data set [4] was over 5 in each case. Also, the Stability is 82% in [3] and 95% in [5].

With `COc1cc(-c2nc3c([nH]2)CCCC3)cc(OC)c1O`, the Ratio IC50 in data set [1], in data set [2] and in data set [4] was under 5 each time. In addition, in data set [6], the IC50 was found to be 420 nM.

Take `COc1cc(-c2ncc[nH]2)cc(OC)c1O`: the Ratio IC50 in data set [1], in data set [2] and in data set [4] was over 5 throughout. In data set [6], the IC50 amounted to 420 nM.

Take `COc1cc(-c2nc(C)c(C)[nH]2)cc(OC)c1O`: the Ratio IC50 in data set [1], in [2] and in data set [4] was under 5 each time. Further, in [6], the IC50 was found to be 520 nM.

As to `COc1cc(-c2nc(-c3cccs3)c(C)[nH]2)cc(OC)c1O`, the Ratio IC50 in data set [1], in [2] and in data set [4] was over 5 each time. The Stability amounted to 95% in data set [3] and 73% in data set [5]. In addition, in data set [6], the concentration for half-maximal inhibition (IC50) worked out at 20 nM.

As for `CC(C)Oc1cc(-c2nc(-c3ccccc3)c(-c3cccs3)[nH]2)cc(OC(C)C)c1O`, the Ratio IC50 in data set [1], in data set [2] and in data set [4] was over 5 each time. Besides, the figures for the Stability in [3] and in [7] were 4% and over 95%, respectively. Besides, the IC50 in data set [6] came out at 40 nM.

For the compound `Oc1c(Cl)cc(-c2nc(-c3ccccc3)c(-c3cccs3)[nH]2)cc1Cl`, the Ratio IC50 in [1], in data set [2] and in data set [4] was over 5 in each case. Moreover, the concentration for half-maximal inhibition (IC50) in data set [6] was over 100000 nM.

`COc1cc(-c2nc(-c3ccc(C)cc3)c[nH]2)cc(OC)c1O`: the Ratio IC50 in data set [1], in data set [2] and in [4] was over 5 each time. In data set [6], the IC50 worked out at 130 nM.

As for `Oc1cccc(-c2nc(-c3ccccc3)c(-c3cccs3)[nH]2)c1`, the Ratio IC50 in data set [1], in [2] and in data set [4] was over 5 in each case. Moreover, in data set [6], the IC50 is over 100000 nM.

Regarding `COc1cc(-c2nc(-c3ccccc3)c(C(C)C)[nH]2)cc(OC)c1O`, the Ratio IC50 in data set [1], in data set [2] and in data set [4] was over 5 each time. The Stability in data set [3] was 94%; in data set [5], over 95%. Moreover, the IC50 in data set [6] worked out at 70 nM.

`Oc1ccc(-c2nc(-c3ccccc3)c(-c3cccs3)[nH]2)cc1`: the Ratio IC50 in [1], in [2] and in data set [4] was under 5 throughout. Besides, the IC50 in data set [6] was determined as 2100 nM.

As for `COc1cc(OC)cc(-c2nc(-c3ccccc3)c(-c3cccs3)[nH]2)c1`, the Ratio IC50 in [1], in data set [2] and in [4] was over 5 each time.

As for `Oc1c(OC2CCCC2)cc(-c2nc(-c3ccccc3)c(-c3cccs3)[nH]2)cc1OC1CCCC1`, the Ratio IC50 in data set [1], in data set [2] and in [4] was over 5 in each case. In data set [6], the IC50 stood at 120 nM.

In the case of `CCCCc1[nH]c(-c2cc(OC)c(O)c(OC)c2)nc1C`, the Ratio IC50 in data set [1], in data set [2] and in [4] was over 5 each time.

With `COc1cc(-c2nc(-c3ccc(C)cc3)c(-c3ccc(C)cc3)[nH]2)cc(OC)c1O`, the Ratio IC50 in data set [1], in [2] and in [4] was over 5 throughout. Further, the Stability in [3] and in data set [5] was over 95% throughout. The IC50 in data set [6] stood at 70 nM.

Take `COc1cc(-c2ncc(C)[nH]2)cc(OC)c1O`: the Ratio IC50 in [1], in [2] and in data set [4] was under 5 in each case. Besides, the IC50 in [6] stood at 220 nM.

For the compound `CCc1nc(-c2cc(OC)c(O)c(OC)c2)[nH]c1CC`, the Ratio IC50 in data set [1], in data set [2] and in data set [4] was over 5 throughout. In addition, the Stability in data set [3] is given as 75%; in data set [5], over 95%. For the same compound, the IC50 in data set [6] came to 120 nM.

Turning to `CCOc1cc(-c2nc(-c3ccccc3)c(-c3cccs3)[nH]2)cc(OCC)c1O`, the Ratio IC50 in data set [1], in data set [2] and in data set [4] was over 5 throughout. The Stability in data set [3] turned out to be 35%. The IC50 in data set [6] stood at 10 nM.

Turning to `COc1cc(-c2nc(-c3ccccc3)c(-c3cccs3)[nH]2)cc(OC)c1OC`, the Ratio IC50 in [1], in [2] and in data set [4] was over 5 each time. For the same compound, the IC50 in [6] is over 100000 nM.

With `COc1cc(-c2ncc(-c3ccccc3)[nH]2)cc(OC)c1O`, the Ratio IC50 in [1], in [2] and in [4] was over 5 each time.

Turning to `Oc1ccccc1-c1nc(-c2ccccc2)c(-c2cccs2)[nH]1`, the Ratio IC50 in data set [1], in data set [2] and in data set [4] was over 5 in each case. Besides, the IC50 in data set [6] is over 100000 nM.

Turning to `COc1cc(-c2nc(-c3ccco3)c(-c3ccco3)[nH]2)cc(OC)c1O`, the Ratio IC50 in data set [1], in [2] and in data set [4] was over 5 each time. Also, in [6], the IC50 was 40 nM.

On to `COc1cc(-c2nc(-c3ccccc3)c(-c3cccs3)[nH]2)ccc1O`, for which the Ratio IC50 in data set [1], in data set [2] and in data set [4] was over 5 in each case.

As for `COc1ccc(-c2nc(-c3cc(OC)c(O)c(OC)c3)[nH]c2-c2ccc(OC)cc2)cc1`, the Ratio IC50 in data set [1], in [2] and in data set [4] was over 5 in each case. The Stability in data set [3] is listed as 73%; in data set [5], 75%.

For the compound `CC(C)(C)Oc1cc(-c2nc(-c3ccccc3)c(-c3cccs3)[nH]2)cc(OC(C)(C)C)c1O`, the Ratio IC50 in data set [1], in data set [2] and in data set [4] was over 5 each time. In addition, the IC50 in [6] was 520 nM.

For `COc1cc(-c2nccs2)cc(OC)c1O`, the Ratio IC50 in [1], in [2] and in data set [4] was under 5 each time. Moreover, the 50% inhibitory concentration (IC50) in data set [6] turned out to be 20000 nM.

In the case of `COc1cc(-c2nc(-c3ccccc3)c(-c3ccccc3)[nH]2)cc(OC)c1O`, the Ratio IC50 in data set [1], in data set [2] and in data set [4] was over 5 throughout. Besides, the Stability in data set [3] and in [5] was over 95% throughout.

As for `COc1cc(-c2nc(-c3cccs3)c(-c3ccccc3)[nH]2)cc(OC)c1O`, the BPR in data set [8] was determined as 17%. Further, the Stability in data set [3] is 95%; in data set [7] it was 67%; in [5], 95%; in data set [9], 50%.

Turning to `COc1cc(-c2nc(-c3cccs3)c(-c3cccs3)[nH]2)cc(OC)c1O`, the Ratio IC50 in data set [1], in [2] and in [4] was over 5 each time.
